The values that follow come from article PMC7813200 (Neuro-oncology Advances, 2020).

Series [1] concerns T98G cells. Put plainly: cells in S phase, BrdU incorporation, T98G. The format is cell-based, human. In general terms: Incorporation of labelled thymidine or its analogues reports DNA synthesis.
For series [2], the system named is MGG8 cells. Put plainly: cell viability WST-1, MGG8. The format is cell-based, human. The conditions noted are these: 72 h. A general note: Tetrazolium dyes change colour on reduction, which living cells bring about.
For series [3], the system named is MGG8 cells. Put plainly: cells in S phase, BrdU incorporation, MGG8. The format is cell-based, human. The conditions noted are these: NOC 3 μM.
A further series concerns HCT116 cells. Description: live cell imaging of MT assembly rates. The format is cell-based, human. In outline: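 HCT116 cells expressing EB1-GFP to label growing microtubule ends. Imaged at a single Z-plane at 500-ms intervals. Assembly rates scored in interphase cells by particle tracking, before treatment and again after compound wash-out (POST).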
Series [4] concerns PD-glioma isolates (proneural, mesenchymal, classical, MGG8). Put plainly: viability of PD-glioma isolates. The format is cell-based. The conditions noted are these: Homo sapiens, read-out: IC50, antitumor activity (viability, WST-1).
The subject of another series is CD1 mice. Put plainly: maximal tolerated dose and dose range finding. It counts as in vivo, mouse. The conditions noted are these: bidaily i.p. 20 mg/kg, 5 days/week for 4 weeks. In outline:
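CD1 mice dosed i.p. at 5, 10, 20, 50, 100 or 150 mg/kg, or with the corresponding volume of no-drug formulation (vehicle). Monitored for signs of general distress. Regimen 2: 20 mg/kg i.p. bidaily, 5 days/week for 4 weeks.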

The next series has as its system tubulin. Description: tubulin assembly, pelleting assay. It counts as biochemical. The conditions noted are these: compared to ST-360. In outline:
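Tubulin assembly assessed by pelleting assay, with release of free tubulin measured. Mean ± SEM from 3 to 5 experiments.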

For a further series, the system named is PDGFB-glioma. Put plainly: RCAS/tv-a PDGFB glioma mouse model. It counts as in vivo. The conditions noted are these: for tumor density by olig-2 immunostaining: each arm at its regimen (ST-401 regimen 2; TMZ 50 mg/kg); for necrotic area: end-stage histopathology, each arm at its regimen.
In series [5] the test system is T98G cells. Put plainly: cell viability WST-1, T98G. It counts as cell-based. The conditions noted are these: Homo sapiens, 72 h, read-out: IC50, overall cell viability.
Series [6] deals with COLO205 cell-derived subcutaneous xenografts. Description: COLO205 xenograft flank tumor model. It counts as in vivo, mouse.
A short description of series [7]: pharmacokinetics, plasma and brain by LC-MS. The format is in vivo, mouse.
Series [8] concerns six human glioma cell lines (SF-268, SF-295, SF-539, SNB-19, SNB-75, U251). Description: NCI-60 cell line panel, six glioma lines. The format is cell-based. The conditions noted are these: read-out: IC50s (growth inhibition, TGI50 in Figure 2A).
Series [9] has as its system tubulin (colchicine site). Put plainly: [3H]colchicine binding to purified tubulin. The conditions noted are these: 5 μM compound; mean of n = 3.
Another series relates to COLO205 cells. Description: NCI-60 cancer cell panel, COLO205. The conditions noted are these: Homo sapiens, COLO 205. It counts as cell-based.
For series [10], the system named is S24 PD-glioma cells. Description: tumor microtube. The conditions noted are these: Y-27632 50 μM. It counts as cell-based, human. In short, it runs like this: (§1)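 GFP-expressing patient-derived S24 and BG5 glioma cells treated with increasing test-compound concentrations (e.g. 30 and 300 nM) or controls: DMSO 1% vehicle, Y-27632 50 μM, nocodazole 300 nM. Stained with Ho342/EthD2. TM number and length per cell quantified semi-automatically from immunofluorescence images via a machine learning-based workflow. Two-way ANOVA, Tukey post-test.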

Another series deals with BG5 PD-glioma cells. Description: tumor microtube. The conditions noted are these: Y-27632 50 μM. It counts as cell-based, human. In short, it runs like this: as §1
For series [11], the system named is S24 PD-glioma cells. Put plainly: cell death of S24 PD-glioma. It counts as cell-based, human. The conditions noted are these: Y-27632 50 mM (as printed in Figure S3), 24 h. In outline:
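GFP-expressing patient-derived S24 glioma cells treated alongside vehicle (DMSO 1%), then stained with Ho342 and EthD2 and imaged by fluorescence microscopy.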

The structures appear in SMILES notation. Entries after “also recorded” stand apart in the source; their conditions may differ. Some results are limits rather than exact numbers.

Take `COC(=O)Nc1nc2ccc(C(=O)c3cccs3)cc2[nH]1` [NOC, nocodazole, reference compound]: the “effect on number of cells in S phase” value is on record as “Lack of response” in the series on T98G cells [1] (NOC 3 μM, BrdU) and “reduce; also recorded: overall less active” with MGG8 cells [3]. In addition, the “reduction of cell viability” value in the series on MGG8 cells [2] (NOC 3 µM, WST-1) is given as 18%.

Consider `CCn1c2ccccc2c2cc(C(O)c3cccc4ncccc34)ccc21` (centres unmarked) [ST-401, (9‐ethyl‐9H‐carbazol‐3‐yl)(quinolin‐5‐yl)methanol], for which, in the series on HCT116 cells (100 nM, after wash-out), the “time for MT assembly to reach initial rates after wash-out” value was ≤ 15 min. Besides, the “reduction in MT assembly rate” value in the series on HCT116 cells (100 nM, interphase cells, compared to NOC 100 nM) is “milder reduction”. For the same compound, the “inhibition of MT assembly” value in the series with HCT116 cells (200 nM, within 15 min) was “completely and reversibly inhibited all MT assembly”. The IC50 in series [4] is 24 to 47 nM; in the series on T98G cells [5], 36 nM; with MGG8 cells [2] (Homo sapiens, read-out: IC50, overall cell viability) it was 14 nM; in series [8], 23 to 69 nM; in the series on COLO205 cells it was 38 nM. The “response on number of cells in S phase” value with T98G cells [1] (72 h, BrdU incorporation, concentration-response) is “absent”. The “adverse effects (Regimen 2)” value with CD1 mice is given as “did not trigger adverse effects”. Besides, the “MT disassembly (Δ release of free tubulin)” value in the series on tubulin is “greater MT disassembly”. In addition, the average survival in the series with PDGFB-glioma (ST-401+RT arm) is recorded as 50 days; with PDGFB-glioma (ST-401+TMZ arm) it was 46 days. The “effect on average median survival, single agent” value in the series on PDGFB-glioma (ST-401 regimen 2) was “did not affect average median survival”. Moreover, in the series on PDGFB-glioma (ST-401 regimen 2 + RT single dose 10-Gy), the “enhancement of the therapeutic efficacy of RT” value came out at 66%. In addition, the “enhancement of the therapeutic efficacy of TMZ” value in the series on PDGFB-glioma (ST-401 regimen 2 + TMZ 50 mg/kg) stood at 60%. Moreover, the “increase in mitotic figures versus control arm” value with PDGFB-glioma (ST-401 regimen 2, H&E, end stage) came to 69%. In addition, the “increase in tumor density (relative area of HA expression)” value in the series with PDGFB-glioma (ST-401 regimen 2, semi-quantitative IHC) is 54%. Also, in the series with PDGFB-glioma, the “tumor density by olig-2 immunostaining” value is “increase”. The necrotic area entry in the series with PDGFB-glioma is listed as “did not reach significance”. In series [6] (Regimen 2), the “treated tumors that stopped growing despite ending the treatment” value is given as “approximately 50%”. Moreover, the “life-expectancy / survival of treated mice” value in series [6] (Regimen 2, n = 10 mice per arm) is on record as “significant increase in average survival; also recorded: doubling”. Moreover, the “time without recurrence after ending treatment” value in [6] (tumors that stopped growing) is ≥ 28 days. Also, the “time plasma levels remained above 250 nM” value in [7] (bidaily i.p. injections of 20 mg/kg) is listed as “approximately 16 h”. The half-life (as a rule, the time needed for the level to fall by half in the phase considered) in series [7] (mouse, brain, ip, 150 mg/kg) is ~360 min. The “concentration reached in brain” value was “micromolar concentrations” in [7] (single i.p. 150 mg/kg); “micromolar concentrations” in series [7] (single i.p. 20 and 5 mg/kg, 30 min). Further, the plasma concentration entry in [7] (three i.p. injections of 20 mg/kg separated by 8 and 16 h, over 24 h) is on record as “above 250 nM”. Also, the “competition for [3H]colchicine binding to tubulin” value in series [9] is listed as 89%.

On to `Cn1nnc2c(C(N)=O)ncn2c1=O` [TMZ, temozolomide, reference compound], for which the average median survival with PDGFB-glioma (TMZ 50 mg/kg once per day, 5 days/week for 4 weeks, control 20 days) is 30 days. The “extension of average median survival” value in the series with PDGFB-glioma (TMZ 50 mg/kg once per day, 5 days/week for 4 weeks, versus control) amounted to 50%. For the same compound, in the series on PDGFB-glioma, the “tumor density by olig-2 immunostaining” value is on record as “increase” and the necrotic area entry is on record as “unchanged”.

In the case of `C[C@@H](N)[C@H]1CC[C@H](C(=O)Nc2ccncc2)CC1` [Y-27632], in the series with S24 PD-glioma cells [10], the “effect on TM length/cell” value is reported as “increased” and the “effect on TM number/cell” value is “increased”. For the same compound, in the series with BG5 PD-glioma cells, the “effect on TM length/cell” value is “increased” and the “effect on TM number/cell” value is reported as “increased”. In addition, the “effect on cell death / viability” value in the series with S24 PD-glioma cells [11] is given as “did not affect cell viability”.
